For series [1], the target named is T1, Hypoxia inducible factors; HIF-1-alpha, HIF-2-alpha (Homo sapiens, UniProt Q16665+Q99814). The series can be described thus: Inhibition of 1,10-phenanthroline-induced HIF1 activation in human PC3 cells after 16 hrs by pTK-HRE3-luciferase reporter gene assay. The note with it: pc-3. It is filed as cell-based. In outline: (§1)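 Cells transiently transfected with the pHRE-TK-Luc reporter (HIF-1) or the CMV-driven pGL3-Control plasmid, given compound, then exposed for 16 h to hypoxia (1% O2/5% CO2/94% N2, 37°C) or 10 μM 1,10-phenanthroline. Luciferase read-out: % inhibition = (1 − treated/induced light output) × 100. One experiment in triplicate.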

The target in series [2] is T1, Hypoxia inducible factors; HIF-1-alpha, HIF-2-alpha. The series can be described thus: Inhibition of hypoxia-induced HIF1 activation in human PC3 cells after 16 hrs by pTK-HRE3-luciferase reporter gene assay. In kind it is cell-based. The note with it: pc-3. An outline of the steps:
as §1

For series [3], the system named is MCF7. The series can be described thus: Cytotoxicity against human MCF7 cells under hypoxic condition after 48 hrs by natural red method. It is filed as functional, cell-based. The conditions noted are these: MCF7, 48 h. In outline: (§2)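 Cells plated at 30,000/well in DMEM/F12 with 10% FCS and antibiotics and left overnight, then given compound in serum-free DMEM/F12. After a 30 min pre-exposure, incubation ran 48 h under normoxia (5% CO2/95% air) or hypoxia (1% O2/5% CO2/94% N2). Viability was read by neutral red, expressed as % inhibition, from one experiment in triplicate.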

Series [4] deals with MCF7. The series can be described thus: Cytotoxicity against human MCF7 cells under normoxic condition after 48 hrs by natural red method. It is filed as functional, cell-based. The note with it: MCF7, 48 h. In outline:
as §2

Series [5] concerns MDA-MB-231. The series can be described thus: Cytotoxicity against human MDA-MB-231 cells under hypoxic condition after 48 hrs by natural red method. It is filed as functional, cell-based. The conditions noted are these: MDA-MB-231, 48 h. In outline:
as §2

Series [6] deals with PC-3. Nature of the series: Cytotoxicity against human PC3 cells under hypoxic condition after 48 hrs by natural red method. In kind it is functional, cell-based. The note with it: PC-3, 48 h. In outline:
as §2

Series [7] relates to PC-3. The series can be described thus: Cytotoxicity against human PC3 cells under normoxic condition after 48 hrs by natural red method. The note with it: PC-3, 48 h. In kind it is functional, cell-based. In outline: as §2
Series [8] deals with T47D. Nature of the series: Cytotoxicity against human T47D cells under normoxic condition after 48 hrs by natural red method. In kind it is functional, cell-based. In outline:
as §2

Series [9] deals with T47D. The series can be described thus: Cytotoxicity against human T47D cells under hypoxic condition after 48 hrs by natural red method. It is filed as functional, cell-based. In outline:
as §2

Series [10] deals with MDA-MB-231. Nature of the series: Cytotoxicity against human MDA-MB-231 cells under normoxic condition after 48 hrs by natural red method. It is filed as functional, cell-based. The note with it: MDA-MB-231, 48 h. An outline of the steps: as §2
The target in series [11] is T1, Hypoxia inducible factors; HIF-1-alpha, HIF-2-alpha. The series can be described thus: Inhibition of hypoxia-induced HIF1 activation in human T47D cells after 16 hrs by pTK-HRE3-luciferase reporter gene assay. It is filed as cell-based. In outline:
as §1
Background: A reporter such as luciferase makes a cellular process visible.

Series [12] has the same target. Nature of the series: Inhibition of 1,10-phenanthroline-induced HIF1 activation in human T47D cells after 16 hrs by pTK-HRE3-luciferase reporter gene assay. In kind it is cell-based. In outline:
as §1

Series [13] has as its system T47D. The series can be described thus: Inhibition of electron transport protein complex 4 in human T47D cells assessed as decrease in oxygen consumption at 30 uM pretreated for 2 hrs before TMPD/ascorbate addition by mitochondrial respiration assay. It is filed as cell-based. An outline of the steps:
(§3)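 T47D cells permeabilized with 30 μM digitonin in Clark-electrode chamber containing buffer of 20 mM HEPES pH 7.3, 120 mM KCl, 2 mM KH2PO4, 2 mM MgCl2, 1 mM EGTA, 0.3% fat-free BSA. Substrates: 5 mM pyruvate + 5 mM malate (complex I), 5 mM succinate (complex II), 5 mM ascorbate + 0.2 mM TMPD (complex IV); rotenone and antimycin A as inhibitors. Oxygen consumption monitored.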

For series [14], the system named is T47D. Nature of the series: Inhibition of electron transport protein complex 3 in human T47D cells assessed as decrease in oxygen consumption at 30 uM pretreated for 2 hrs before succinate addition by mitochondrial respiration assay. In kind it is cell-based. In outline:
as §3

Series [15] relates to T47D. The series can be described thus: Inhibition of electron transport protein complex 2 in human T47D cells assessed as decrease in oxygen consumption at 30 uM pretreated for 2 hrs before succinate addition by mitochondrial respiration assay. It is filed as cell-based. An outline of the steps:
as §3

For series [16], the system named is T47D. The series can be described thus: Inhibition of electron transport protein complex 1 in human T47D cells assessed as decrease in oxygen consumption at 30 uM pretreated for 2 hrs before malate and pyruvate addition by mitochondrial respiration assay. It is filed as cell-based. An outline of the steps:
as §3

Series [17] concerns T47D. Nature of the series: Inhibition of cellular respiration in human T47D cells assessed as oxygen consumption at 30 uM. In kind it is functional, cell-based. In outline: (§4)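 Intact T47D cells (5×10^6, equilibrated to 30°C) in 1 mL serum- and antibiotic-free DMEM/F12, with 17.5 mM glucose as substrate, in a Clark-type oxygen electrode. After 15 min baseline, compound in isopropyl alcohol injected at 3 min intervals. Oxygen consumption measured in triplicate; one-way ANOVA with Bonferroni post test.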

The subject of series [18] is T47D. The series can be described thus: Inhibition of cellular respiration in human T47D cells assessed as oxygen consumption at 10 uM. In kind it is functional. An outline of the steps: as §4
Series [19] deals with Aryl hydrocarbon receptor nuclear translocator (Homo sapiens) (UniProt P27540). Nature of the series: Inhibition of hypoxia-induced nuclear HIF1beta in human T47D cells at 10 uM after 4 hrs by Western blot analysis. It is filed as cell-based.
Aryl hydrocarbon receptor nuclear translocator (Homo sapiens), sequence (P27540 whole entry): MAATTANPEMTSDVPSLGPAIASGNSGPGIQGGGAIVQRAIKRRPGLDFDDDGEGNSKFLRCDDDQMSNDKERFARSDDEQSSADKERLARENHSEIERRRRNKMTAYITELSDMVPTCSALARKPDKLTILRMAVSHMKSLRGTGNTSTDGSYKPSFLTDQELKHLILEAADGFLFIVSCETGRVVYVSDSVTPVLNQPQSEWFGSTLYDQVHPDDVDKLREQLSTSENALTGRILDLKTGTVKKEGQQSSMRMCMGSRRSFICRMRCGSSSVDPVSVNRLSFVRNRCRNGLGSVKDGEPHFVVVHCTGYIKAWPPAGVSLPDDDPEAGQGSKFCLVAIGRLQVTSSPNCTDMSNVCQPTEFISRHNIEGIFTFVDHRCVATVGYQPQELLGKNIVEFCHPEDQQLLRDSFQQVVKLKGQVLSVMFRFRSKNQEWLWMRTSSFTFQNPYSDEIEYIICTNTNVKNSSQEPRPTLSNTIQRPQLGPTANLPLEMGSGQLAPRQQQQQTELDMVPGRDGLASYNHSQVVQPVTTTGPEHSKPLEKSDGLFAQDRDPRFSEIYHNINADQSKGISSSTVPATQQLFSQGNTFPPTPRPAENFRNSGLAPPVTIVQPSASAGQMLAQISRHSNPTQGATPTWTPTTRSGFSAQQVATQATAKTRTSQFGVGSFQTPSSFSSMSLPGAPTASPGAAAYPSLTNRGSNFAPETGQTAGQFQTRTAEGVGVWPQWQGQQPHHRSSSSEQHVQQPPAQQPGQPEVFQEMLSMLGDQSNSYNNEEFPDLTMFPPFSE
The target in series [20] is Hypoxia-inducible factor 1-alpha (Homo sapiens) (UniProt Q16665). Nature of the series: Inhibition of 1,10-phenanthroline-induced nuclear HIF1alpha in human T47D cells at 10 uM after 4 hrs by Western blot analysis. In kind it is cell-based. Background: Immunoblotting shows a protein as a band on a membrane.
Hypoxia-inducible factor 1-alpha (Homo sapiens), sequence (Q16665 whole entry, looked up): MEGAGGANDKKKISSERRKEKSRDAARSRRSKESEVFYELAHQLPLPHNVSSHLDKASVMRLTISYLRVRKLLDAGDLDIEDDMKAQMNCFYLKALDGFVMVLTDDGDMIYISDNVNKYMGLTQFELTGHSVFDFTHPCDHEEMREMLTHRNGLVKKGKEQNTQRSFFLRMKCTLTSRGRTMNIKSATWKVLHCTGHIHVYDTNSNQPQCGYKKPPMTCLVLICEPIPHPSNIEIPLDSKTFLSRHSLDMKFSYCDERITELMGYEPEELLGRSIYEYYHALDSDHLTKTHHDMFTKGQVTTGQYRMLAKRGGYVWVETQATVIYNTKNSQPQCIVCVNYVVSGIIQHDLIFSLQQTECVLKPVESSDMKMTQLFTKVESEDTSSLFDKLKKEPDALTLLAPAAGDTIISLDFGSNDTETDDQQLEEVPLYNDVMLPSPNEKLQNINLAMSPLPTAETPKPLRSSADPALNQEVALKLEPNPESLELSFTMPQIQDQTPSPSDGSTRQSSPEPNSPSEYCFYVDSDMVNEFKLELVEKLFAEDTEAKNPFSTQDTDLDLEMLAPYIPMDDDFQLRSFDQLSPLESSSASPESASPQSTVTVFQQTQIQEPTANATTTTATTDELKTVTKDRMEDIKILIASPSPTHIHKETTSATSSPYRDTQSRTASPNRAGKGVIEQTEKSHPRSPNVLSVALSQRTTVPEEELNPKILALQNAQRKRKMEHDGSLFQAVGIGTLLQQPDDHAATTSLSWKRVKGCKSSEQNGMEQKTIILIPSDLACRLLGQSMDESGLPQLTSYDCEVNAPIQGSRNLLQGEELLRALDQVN
For series [21], the target named is T1, Hypoxia inducible factors; HIF-1-alpha, HIF-2-alpha. Nature of the series: Inhibition of hypoxia-induced HIF1 activation in human T47D cells at 30 uM after 16 hrs by pTK-HRE3-luciferase reporter gene assay. It is filed as cell-based. In outline: as §1
The subject of series [22] is T47D. Nature of the series: Cytotoxicity against human T47D cells under hypoxic conditions at 30 uM after 48 hrs by natural red method. It is filed as functional. In outline: as §2
In series [23] the test system is T47D. The series can be described thus: Inhibition of hypoxia-induced VEGF secretion in human T47D cells after 16 hrs by ELISA. It is filed as functional, cell-based. An outline of the steps:
(§5)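 T47D plated at 356,000 cells/well and left overnight at 37°C. Compound added in serum-free DMEM/F12 for 30 min under air, then 16 h under hypoxia (1% O2/5% CO2/94% N2) or with 10 μM 1,10-phenanthroline. Secreted VEGF in conditioned medium was measured by ELISA and normalized to total lysate protein (BCA).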
On the technique in general: In an ELISA, binding on a coated surface is turned into a signal by an enzyme label.

Series [24] deals with T47D. Nature of the series: Inhibition of 1,10-phenanthroline-induced VEGF secretion in human T47D cells at 30 uM after 16 hrs by ELISA. In kind it is functional, cell-based. In outline: as §5
A short description of series [25]: Selectivity for inhibition of hypoxia-induced HIF1 activation in human T47D cells over cytotoxicity to human T47D cells. In kind it is toxicity, cell-based.
The target of series [26] is Hypoxia-inducible factor 1-alpha (Homo sapiens) (UniProt Q16665). Nature of the series: Inhibition of hypoxia-induced nuclear HIF1alpha in human T47D cells at 10 uM after 4 hrs by Western blot analysis. It is filed as cell-based.
A short description of series [27]: Selectivity ratio of IC50 for inhibition of hypoxia-induced HIF1 activation in human T47D cells to IC50 for cytotoxicity to human T47D cells. It is filed as toxicity, cell-based. The note with it: read-out: Ratio IC50.

The source of these data is ChEMBL document CHEMBL1154240, “Molecular-targeted antitumor agents. 19. Furospongolide from a marine Lendenfeldia sp. sponge inhibits hypoxia-inducible factor-1 activation in breast tumor cells” (J Nat Prod, 2008).

Activity calls are given as the source filed them. The rule behind the calls is not given here. Some results are limits rather than exact numbers.

Regarding `CC(=O)C1=CC[C@H]2[C@]3(C)CC[C@H]4C(C)(C)CCC[C@]4(CO)[C@H]3CC(=O)[C@]2(C)[C@H]1C=O`, the IC50 (in general, the concentration needed to halve the response being measured) in series [1] is 1000 nM; in series [2] it was 900 nM; in series [3], 600 nM; in series [4] it was 600 nM; in series [5], 300 nM; in series [6] it was 1100 nM. The IC50 was 800 nM in [7]; 1200 nM in [8]; 1800 nM in series [9]; 300 nM in series [10]; 500 nM in series [11]; 200 nM in series [12].

Regarding `C/C(=C\CCc1ccoc1)CC/C=C(\C)CCCC1=CC(=O)OC1` [FUROSPONGOLIDE], the 50% inhibitory concentration (IC50) in [1] was over 30000 nM; in [2], over 30000 nM; in [3], over 30000 nM; in [4], 29000 nM; in [5] it was over 30000 nM; in series [6], over 30000 nM. Further, the IC50 was over 30000 nM in series [7]; 14000 nM in [8]; over 30000 nM in [9]; over 30000 nM in [10]; 2900 nM in series [11]; 10900 nM in series [12]. Also, the result in series [13], in series [14] and in [15] was inactive. The outcome in [16] was Active. For the same compound, the inhibition result in series [17], in series [19] and in [26] was “Active” each time. The inhibition (as a rule, how much of the control response was suppressed) at 10 µM in series [18] stood at 38%. Besides, the inhibition result in series [20] and in series [24] was “inactive” each time. The inhibition in series [21] was 97%; in [23] it was “Dose-dependent effect”. The compound also had an inhibition at 30 µM in series [22] of 26%. For the same compound, the selectivity ratio in [25] was over 10.

For `COC(=O)[C@]12CCCC(C)(C)[C@@H]1CC[C@@]1(C)[C@@H]3CC=C(C(C)=O)[C@H](C=O)[C@@]3(C)C(=O)C[C@@H]12`, the half-inhibitory concentration (IC50) in series [1] is 9000 nM; in series [2], 7700 nM; in series [3], 6800 nM; in [4], 6100 nM; in series [5], 2000 nM; in series [6], 10200 nM. In addition, the IC50 in series [7] came to 6400 nM; in [8], 5500 nM; in series [9], 10800 nM; in series [10] it was 1900 nM; in series [11], 2700 nM; in series [12], 1000 nM.

`CC(=O)C1=CC[C@H]2[C@]3(C)CC[C@H]4C(C)(C)CCC[C@]4(CO)[C@H]3C[C@H](O)[C@]2(C)[C@H]1C=O`: the 50% inhibitory concentration (IC50) in series [1] was 800 nM; in [2] it was 500 nM; in series [3] it was 700 nM; in [6] it was 900 nM; in series [8], 1000 nM; in series [9] it was 1600 nM. Besides, the results for the half-maximal inhibitory concentration (IC50) in series [11] and in series [12] were 400 nM and 200 nM, respectively. Besides, the selectivity ratio in [27] came to 3.
